Measured values of several laboratories.
Protocols differ between the studies behind these lines.
SLC6A2: Sodium-dependent noradrenaline transporter (SLC6A2, Homo sapiens, UniProt P23975)
CECR2: Chromatin remodeling regulator CECR2 (CECR2, Homo sapiens, UniProt Q9BXF3)

`Fc1ccc(C(c2ccc(F)cc2)c2nnnn2CCCCN2CCN(Cc3ccccc3)CC2)cc1` has an inhibition of 95% (SLC6A2; transporter uptake, inhibitor; HEK293; 1 µM).
`CC(C)(C)c1nc(-c2cccc(NS(=O)(=O)c3c(F)cccc3F)c2F)c(-c2ccnc(N)n2)s1` has a remaining activity of 101% (Mitotic checkpoint serine/threonine-protein kinase BUB1 beta (BUB1B, Homo sapiens, UniProt O60566); enzyme activity, inhibitor, radiometric; 1 µM).
For `CCN1CCN(Cc2ccc(NC(=O)c3ccc(C)c(Oc4ccnc5[nH]ccc45)c3)cc2C(F)(F)F)CC1`, the inhibition was -138% (Serine/threonine-protein kinase 10 (STK10, Homo sapiens, UniProt O94804); target engagement in cells, inhibitor, chemoproteomics; A-375; 5 µM).
The ΔTm of `C[S+]([O-])c1ccc(-c2nc(-c3ccncc3)c(-c3ccc(F)cc3)[nH]2)cc1` (stereo not shown) is reported as 0.89 °C (CECR2; thermal stability, DSF; 10 µM).
`Cc1ccc(C(=O)Nc2ccc(CN3CCN(C)CC3)c(C(F)(F)F)c2)cc1C#Cc1cnc2cccnn12` gave a remaining activity of 93% (Serine/threonine-protein kinase WNK4 (WNK4, Homo sapiens, UniProt Q96J92); enzyme activity, inhibitor; 23.5 nM).
With `CC(=O)N[C@H]1CSSC[C@@H](C(=O)N[C@H](Cc2c[nH]c3ccccc23)C(N)=O)NC(=O)[C@H](Cc2ccccc2)NC(=O)[C@H](CCCNC(=N)N)NC1=O` the Emax was 0% (Melanocortin receptor 4 (MC4R, Homo sapiens, UniProt P32245); cAMP, agonist; HEK293; 3 min).
With `CCCOc1ccc(OC)c(F)c1C(=O)c1ccc(C(=O)N[C@@H]2CNC[C@H]2NC(=O)c2ccc3[nH]ncc3c2)cc1` the remaining activity was 4% (cAMP-dependent protein kinase catalytic subunit PRKX (PRKX, Homo sapiens, UniProt P51817); enzyme activity, inhibitor; 0.75 µM).
`Clc1ccc(C(c2ccc(Cl)cc2)c2nnnn2CCCCN2CCC(Cc3ccc(Cl)c(Cl)c3)CC2)cc1` has an inhibition of 41.1% (SLC6A2; transporter uptake, inhibitor; HEK293; 1 µM).
The ΔTm of `Oc1ccc(-c2nc(-c3ccncc3)c(-c3ccc(F)cc3)[nH]2)cc1` is reported as 1.3 °C (CECR2; thermal stability, DSF; 10 µM).
`Clc1ccc(C(c2ccc(Cl)cc2)c2nnnn2CCCCN2CCN(Cc3ccccc3)CC2)cc1` gave an inhibition of 79% (SLC6A2; transporter uptake, inhibitor; HEK293; 1 µM).
With `CNC(=O)c1cc(Oc2ccc(NC(=O)Nc3ccc(Cl)c(C(F)(F)F)c3)cc2)ccn1` the inhibition was -1% (Serine/threonine-protein kinase Chk2 (CHEK2, Homo sapiens, UniProt O96017, I157T); enzyme activity, inhibitor; 10 µM).
`Nc1ncnc2occ(-c3ccc(NC(=O)Nc4cc(C(F)(F)F)ccc4F)cc3)c12` has a remaining signal of 56% (Peripheral plasma membrane protein CASK (CASK, Homo sapiens, UniProt O14936); cell-free assay; 20 µM).
The remaining binding of `NS(=O)(=O)c1ccc(Nc2nc(-c3ccc(F)cc3)c3ccccc3n2)cc1` is reported as 79% (CECR2; binding, competition with immobilised ligand; 1 µM).
